# Most compounds without a hit are left out; they make up all but 2.6% or so of the library.
# 5HT1a antag – blocks the human serotonin 5-HT1a receptor; CHO 5-HT1a Ga15 NFAT-bla reporter, antagonist mode; actives 0.68% (n = 62,000); inhibition, % at 10 µM; P08908;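 active = inhibition above the mean of all tested compounds plus 3 SD, cut at about 43% in these data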;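 also: receptor stimulated by 5-CT agonist at 100 nM near EC80; beta-lactamase reporter measured by ratiometric fluorescence of a cleavable substrate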
# Target sequence (P08908 whole entry, looked up): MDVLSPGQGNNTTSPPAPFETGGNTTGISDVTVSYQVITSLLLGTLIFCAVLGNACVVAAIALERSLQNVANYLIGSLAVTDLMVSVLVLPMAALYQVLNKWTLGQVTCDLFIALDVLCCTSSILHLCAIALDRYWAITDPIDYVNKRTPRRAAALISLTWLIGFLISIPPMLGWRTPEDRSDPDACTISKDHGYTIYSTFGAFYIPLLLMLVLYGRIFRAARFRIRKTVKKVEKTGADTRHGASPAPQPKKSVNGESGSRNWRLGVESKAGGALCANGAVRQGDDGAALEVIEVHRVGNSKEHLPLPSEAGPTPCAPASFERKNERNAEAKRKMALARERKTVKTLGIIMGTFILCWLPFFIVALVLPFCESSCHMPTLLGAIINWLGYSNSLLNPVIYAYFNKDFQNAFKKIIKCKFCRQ
# HTR1E antagonist – blocks the human 5-HT1E serotonin receptor. P28566. CHO 5-HT1E Ga15 NFAT-bla reporter, FRET, antagonist. inhibition, % at 6 µM. actives 0.99% (n = 65,000);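 active = inhibition above a set limit, the mean inhibition across every tested compound plus 3 SD, cut at about 29% in these data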;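 also: signal is the 460 over 535 nm emission ratio of beta-lactamase substrate; 0% = agonist plus DMSO wells and 100% = wells without agonist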
# S1P3 ag – S1P3 (human) receptor agonism | activation, % at 4.5 µM | S1P3 NFAT-BLA reporter cells, FRET ratio; relative to 1 µM S1P, basal subtracted | actives 0.1% (n = 60,000) | Q99500;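 active = activation above the screen-wide mean plus 3 SD, cut at about 4.5% in these data, passing the limit was not always enough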
#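 Measure – % activation relative to 1 µM S1P (100%), per plate · System – stable CHO line with human S1P3, Gα16, NFAT-BLA reporter · Timing – cells plated overnight, compound 4 h 37 °C, substrate 2 h RT · Technique – fluorescent BLA substrate, ex 405 nm, em 460/535 nm ratio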
# HTR1E agonist – agonists of human 5-HT1E serotonin receptor. P28566. CHO 5-HT1E Ga15 NFAT-bla reporter, FRET; 0% DMSO wells, 100% control agonist wells. activation, % at 6 µM. actives 0.69% (n = 65,000);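 active = activation above a set limit, the screen-wide mean activation plus 3 SD, cut at about 8.5% in these data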;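 also: 100% = positive control agonist at 1 µM giving full maximal response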
# 5HT1a ag – activates the human 5-HT1a serotonin receptor | AID 567 | actives 0.56% (n = 65,000) | activation, % at 10 µM | CHO 5-HT1a Ga15 NFAT-bla reporter, FRET ratio; 0% basal, 100% maximal reference agonist | P08908;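 active = activation above the screen-wide mean activation plus 3 SD, cut at about 19% in these data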;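 also: 0% = DMSO wells and 100% = 5-CT at EC100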
# * = called active by the depositor; / = not tested or not shown.
SMILES,5HT1a antag,HTR1E antagonist,S1P3 ag,HTR1E agonist,5HT1a ag
Cc1sc2ncnc(SCC(=O)NC(=O)NCc3ccco3)c2c1C,27.2,27.8,-0.5,-0.1,98.4*
Cc1ccc(N2C(=O)CC(N3CCN(C4CCc5ccccc5C4)CC3)C2=O)cc1 (stereo not given),13.7,8.8,-1.9,-0.4,20.1*
CCOC(=O)c1cnc(-n2nc(C)cc2C)nc1NCc1ccccc1,47.4*,15.5,-1.7,0.0,2.8
O=C(CN1CCN(c2ccccn2)CC1)Nc1ccc2ccccc2c1,5.4,-5.7,-0.5,0.1,0.2
COc1cc(-c2nn3c(Cc4ccccc4)nnc3s2)cc(OC)c1OC,13.7,30.6*,-0.3,0.1,-0.3
Cc1cnn(C(=S)NCC2CCCO2)c1 (stereo not given),-11.7,-5.6,0.1,0.0,0.8
Cc1cc(=O)oc2cc(OCC(O)CN3CCc4ccccc4C3)ccc12 (stereo not given),8.3,-12.5,1.0,0.7,3.4
COc1ccc(S(=O)(=O)N(Cc2ccccc2)Cc2nc(-c3ccccc3)no2)cc1,32.6,13.3,-1.1,-1.0,-2.6
CCCCN(C)CCCNC(=O)CCn1nc(-c2ccccc2)ccc1=O,4.3,5.5,-1.3,21.7*,-3.7
COc1ccc(-n2nnnc2SCC(=O)c2cccc(OC)c2)cc1,-4.2,0.4,-0.7,0.5,-0.2
CC(=O)N=c1c(C#N)cc2c(=O)n3cccc(C)c3nc2n1CC(C)C,-10.4,6.9,-0.3,1.5,3.8
CCOC(=O)C(C(C)=O)c1c(Br)c(O)c(O)c2c(C(=O)c3ccc(C)cc3)coc12 (stereo not given),44.9*,16.8,-1.4,0.0,-2.0
CC1=CC(C)(C)Nc2ccc(OC(=O)c3ccco3)cc21,40.8,50.6*,-1.7,1.7,24.6*
COc1cc(C2C(C#N)=C(C)NC3=C2C(=O)c2ccccc23)cc(OC)c1OC (stereo not given),63.1*,82.3*,-0.9,1.0,-4.3
Nc1nc(-c2ccccc2)nc(-c2ccccc2O)n1,51.4*,7.8,-0.5,-0.3,-2.8
CCCCn1nnnc1SCC(=O)Nc1ccc2c(c1)OCO2,7.8,6.3,-0.6,-0.2,-1.8
Cc1ccc(SC/C(O)=C(\C#N)c2nc3ccccc3n2C)cc1,-29.0,-10.0,-0.7,0.2,0.2
O=C(NCc1ccco1)c1cccc2c1C(=O)N(C1CCCCC1)C2,13.8,30.2*,-1.5,0.7,1.8
Cc1cc(=O)oc2cc(OCC(O)CN3CCN(c4ccccc4)CC3)ccc12 (stereo not given),45.9*,1.6,-1.1,1.0,10.0
CC1=NC(C(F)(F)F)(C(F)(F)F)C(C#N)=C(C)N1,-7.5,7.2,-0.6,-0.9,-3.7
COc1cc(C(=O)NCc2nnc(SCC(=O)N3CCc4ccccc43)o2)cc(OC)c1OC,1.6,-5.3,/,-0.2,1.3
COc1cc(CN2CCN(c3cccc(C)c3C)CC2)cc(OC)c1O,-1.9,5.0,-1.7,57.0*,-2.2
CCOC(=O)CC(Nc1nc(N2CCOCC2)nc(N2CCOCC2)n1)c1ccccc1Cl (stereo not given),10.0,0.1,-0.7,0.1,-0.6
CCn1cnc2scc(-c3ccccc3)c2c1=O,0.5,13.6,-0.3,0.5,-0.1
CCN(CC)c1ccc2cc(C(=O)Nc3ccccn3)c(=O)oc2c1,/,-31.8,-0.8,5.8,57.3*
SMILES,5HT1a antag,HTR1E antagonist,S1P3 ag,HTR1E agonist,5HT1a ag
COCCN1Cc2cccc(C(=O)NCc3ccccn3)c2C1=O,-1.9,0.0,-1.0,-0.4,-2.4
CC(C)OC(=O)CSc1nc(N)c(C#N)c(-c2cccs2)c1C#N,-10.3,43.6*,-2.5,-0.5,0.1
Cc1nc2nc(-c3cccs3)cn2nc1C,11.8,39.3*,0.0,0.0,-3.6
O=C(Nc1ccon1)c1csc2c1CCCC2,-18.5,-9.9,0.2,8.9*,-1.5
CCc1ccc(OCc2nnc(SCCN3CCOCC3)n2C)cc1,0.8,-9.1,0.7,1.2,-3.3
O=C(NCCc1c[nH]c2ccccc12)C1CCN(c2nnc(N3CCCC3=O)s2)CC1,5.8,-8.2,0.0,46.4*,-0.4
COC(=O)c1ccc2[nH]c(C)c(CN3CCCC3)c(=O)c2c1,2.1,6.2,/,-0.2,-1.1
Cc1nc2ccc(S(=O)(=O)NCC(=O)N3CCC(C)CC3)cc2s1,-11.4,4.3,-0.2,-0.5,-3.0
Cc1cc(=O)oc2cc3c(cc12)OCCO3,3.1,-3.3,0.1,-0.1,-1.1
CCCS(=O)(=O)c1nnnn1-c1cccc(OC)c1,108.6*,106.4*,-1.7,-1.2,-10.6
CCc1c(C)nc2cc(-c3cc(OC)cc(OC)c3)nn2c1N1CCCC1,26.0,21.4,-0.6,-0.2,-0.4
COc1cc2c(cc1OC)C1Cc3ccc(OC)c(OC)c3CN1CC2 (stereo not given),51.0*,2.2,-1.2,8.1,-1.0
CCCCNC(=O)CCn1nc(-c2ccccc2)ccc1=O,-5.6,-12.4,1.0,0.2,-2.5
COc1cccc(NC(=O)CSc2nc3c(c(-c4ccco4)c2C#N)CCCC3)c1,1.0,0.1,0.2,-0.6,-4.7
COc1ccc(N2CCN(c3oc(COc4ccccc4Cl)nc3C#N)CC2)cc1,49.5*,1.6,/,-0.5,-3.7
CCCCCCc1cc2cc(C(=O)NC)c(=N)oc2cc1O,/,2.5,-2.0,1.6,32.7*
c1ccc(CSCc2cn3ccsc3n2)cc1,-2.8,-10.9,-0.9,-0.3,-2.7
O=C(OCCN1C(=O)c2ccccc2C1=O)c1cccc(OC(F)F)c1,0.3,5.1,89.4,0.7,2.0
CCN(CC)S(=O)(=O)c1ccc(NC(=O)Cn2c(=O)sc3ccccc32)cc1,-6.3,1.1,-1.0,-0.1,-1.7
CCOC(=O)N1CCC(N2C(=O)c3ccc(C(=O)NC4CCCCCC4)cc3C2=O)CC1,10.5,-1.9,-0.4,-0.1,-2.1
COc1ccc(OCc2nc(C#N)c(N3CCN(c4ccc(OC)cc4)CC3)o2)cc1,51.8*,7.3,-1.5,-0.4,-2.2
COc1ccc(-c2nc(N3CCCC3)nc3nn4c(C)cc(C)nc4c23)cc1,-6.9,-0.8,0.3,0.1,0.1
COc1ccc(CC(C)N2CCN(c3ccccc3OC)CC2)cc1OC (stereo not given),98.2*,7.5,-1.3,1.3,-0.2
Cc1ccc(C2C3CN(C(C)C)CC=C3C(C#N)=C(N)C2(C#N)C#N)cc1 (stereo not given),/,-18.1,1.8,3.6,31.7*
Cc1cc(C(=O)N2CCN(C(c3ccccc3)c3ccccc3)CC2)no1,-3.8,-2.1,4.7,-0.8,0.7
COc1ccc(NC(=O)CSc2nnc(CNc3ccc(F)cc3)o2)c(OC)c1,1.9,-3.9,0.8,0.0,-1.5
OC(COc1ccc2c(c1)CCC2)CN1CCN(c2ccccc2F)CC1 (stereo not given),44.1*,-7.2,-0.5,0.7,0.8
Cc1nc(SCC(=O)NCc2ccco2)c2c(C)c(C)sc2n1,-5.5,5.7,0.6,0.3,-0.6
